According to ChEMBL document CHEMBL4396889, “From Inhibition to Degradation: Targeting the Antiapoptotic Protein Myeloid Cell Leukemia 1 (MCL1)” (J Med Chem, 2019):
Active and inactive are the calls of the source. The calls are words filed in the database; no cut-off is given here.

Experiments:
[1] = molecular target: T1, Protein cereblon/Induced myeloid leukemia cell differentiation protein Mcl-1 (Homo sapiens) (UniProt Q07820+Q96SW2); test: Protac activity at Cereblon/MCL1 in human OPM2 cells assessed as protein abundance at 250 nM after 48 hrs by immunoblot analysis relative to control; assay type: cell-based
How it was run: (§1)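 OPM2 multiple myeloma cells, wild type or CRBN-knockout, were treated for 48 h with degrader or DMSO vehicle. MCL1 long and short isoforms were detected by immunoblot and levels compared with DMSO controls.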

[2] = molecular target: T1, Protein cereblon/Induced myeloid leukemia cell differentiation protein Mcl-1 (Homo sapiens); test: Protac activity at Cereblon/MCL1 in human OPM2 cells assessed as protein abundance at 25 nM after 48 hrs by immunoblot analysis relative to control; assay type: cell-based; how it was run: as §1
[3] = molecular target: T2, Induced myeloid leukemia cell differentiation protein Mcl-1 (Homo sapiens, UniProt Q07820); test: Binding affinity to His-tagged biotinylated human MCL1 by surface plasmon resonance method
[4] = molecular target: T1, Protein cereblon/Induced myeloid leukemia cell differentiation protein Mcl-1 (Homo sapiens); test: Protac activity at Cereblon/MCL1 in human OPM2 cells assessed as protein abundance at 1 uM after 48 hrs by immunoblot analysis relative to control; assay type: cell-based; how it was run: as §1
[5] = molecular target: T1, Protein cereblon/Induced myeloid leukemia cell differentiation protein Mcl-1 (Homo sapiens); test: Protac activity at Cereblon/MCL1 long isoform in wild type human OPM2 cells at 100 nM after 48 hrs by immunoblot analysis relative to control; assay type: cell-based; how it was run: as §1
[6] = molecular target: T1, Protein cereblon/Induced myeloid leukemia cell differentiation protein Mcl-1 (Homo sapiens); test: Protac activity at Cereblon/MCL1 long isoform in wild type human OPM2 cells at 250 nM after 48 hrs by immunoblot analysis relative to control; assay type: cell-based; how it was run: as §1
[7] = molecular target: T1, Protein cereblon/Induced myeloid leukemia cell differentiation protein Mcl-1 (Homo sapiens); test: Protac activity at Cereblon/MCL1 long isoform in wild type human OPM2 cells at 500 nM after 48 hrs by immunoblot analysis relative to control; assay type: cell-based; how it was run: as §1
[8] = molecular target: T1, Protein cereblon/Induced myeloid leukemia cell differentiation protein Mcl-1 (Homo sapiens); test: Protac activity at Cereblon/MCL1 short isoform in wild type human OPM2 cells assessed as MCL1 short isoform abundance at 100 nM after 48 hrs by immunoblot analysis relative to control; assay type: cell-based
How it was run: (§2)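 OPM2 wild-type cells, run alongside the CRBN-/- line, were treated for 48 h with compound or DMSO. The MCL1 long and short isoforms were then measured by immunoblot against the DMSO control.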

[9] = molecular target: T1, Protein cereblon/Induced myeloid leukemia cell differentiation protein Mcl-1 (Homo sapiens); test: Protac activity at Cereblon/MCL1 short isoform in wild type human OPM2 cells assessed as MCL1 short isoform abundance at 500 nM after 48 hrs by immunoblot analysis relative to control; assay type: cell-based; how it was run: as §2
[10] = molecular target: T2, Induced myeloid leukemia cell differentiation protein Mcl-1; test: Induction of MCL1 long isoform degradation in CRBN-/- human OPM2 cells assessed as protein abundance at 50 nM after 48 hrs by immunoblot analysis relative to control; assay type: cell-based; how it was run: as §1
[11] = molecular target: T2, Induced myeloid leukemia cell differentiation protein Mcl-1; test: Induction of MCL1 short isoform degradation in CRBN-/- human OPM2 cells assessed as protein abundance at 50 nM after 48 hrs by immunoblot analysis relative to control; assay type: cell-based; how it was run: as §1
[12] = molecular target: T2, Induced myeloid leukemia cell differentiation protein Mcl-1; test: Induction of MCL1 short isoform degradation in CRBN-/- human OPM2 cells assessed as protein abundance at 500 nM after 48 hrs by immunoblot analysis relative to control; assay type: cell-based; how it was run: as §1
[13] = molecular target: T1, Protein cereblon/Induced myeloid leukemia cell differentiation protein Mcl-1 (Homo sapiens); test: Protac activity at Cereblon/MCL1 long isoform in human OPM2 cells assessed as MCL1 long isoform level at 300 nM pre-incubated for 72 hrs followed by cycloheximide addition and measured after 30 mins by immunoblot analysis (reference value: 98%); assay type: cell-based
How it was run: (§3)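 Cycloheximide chase: cells were treated for 72 h with DMSO or degrader, with cycloheximide added for the final 30, 60 or 120 min. OPM2 and MM1.S cells were used, and wild-type OPM2 was compared with OPM2 CRBN-/- at 60 and 120 min. MCL1 was detected by immunoblot.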

[14] = molecular target: T1, Protein cereblon/Induced myeloid leukemia cell differentiation protein Mcl-1 (Homo sapiens); test: Protac activity at Cereblon/MCL1 long isoform in human OPM2 cells assessed as MCL1 long isoform level at 300 nM pre-incubated for 72 hrs followed by cycloheximide addition and measured after 60 mins by immunoblot analysis (reference value: 84%); assay type: cell-based; how it was run: as §3
[15] = molecular target: T1, Protein cereblon/Induced myeloid leukemia cell differentiation protein Mcl-1 (Homo sapiens); test: Protac activity at Cereblon/MCL1 short isoform in human OPM2 cells assessed as MCL1 short isoform level at 300 nM pre-incubated for 72 hrs followed by cycloheximide addition and measured after 30 mins by immunoblot analysis (reference value: 100%); assay type: cell-based
How it was run: (§4)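 OPM2 or MM1.S cells were treated for 72 h with compound or DMSO. Cycloheximide was added for the final 30, 60 or 120 min. MCL1 was read by immunoblot and compared with DMSO-treated cells as a normal-turnover reference.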

[16] = molecular target: T1, Protein cereblon/Induced myeloid leukemia cell differentiation protein Mcl-1 (Homo sapiens); test: Protac activity at Cereblon/MCL1 long isoform in human MM1S cells assessed as MCL1 long isoform level at 300 nM pre-incubated for 72 hrs followed by cycloheximide addition and measured after 30 mins by immunoblot analysis (reference value: 96%); assay type: cell-based; how it was run: as §3
[17] = molecular target: T1, Protein cereblon/Induced myeloid leukemia cell differentiation protein Mcl-1 (Homo sapiens); test: Protac activity at Cereblon/MCL1 long isoform in human MM1S cells assessed as MCL1 long isoform level at 300 nM pre-incubated for 72 hrs followed by cycloheximide addition and measured after 120 mins by immunoblot analysis (reference value: 55%); assay type: cell-based; how it was run: as §3
[18] = molecular target: T1, Protein cereblon/Induced myeloid leukemia cell differentiation protein Mcl-1 (Homo sapiens); test: Protac activity at Cereblon/MCL1 short isoform in human MM1S cells assessed as MCL1 short isoform level at 300 nM pre-incubated for 72 hrs followed by cycloheximide addition and measured after 60 mins by immunoblot analysis (reference value: 98%); assay type: cell-based; how it was run: as §4
[19] = molecular target: T1, Protein cereblon/Induced myeloid leukemia cell differentiation protein Mcl-1 (Homo sapiens); test: Protac activity at Cereblon/MCL1 short isoform in human MM1S cells assessed as MCL1 short isoform level at 300 nM pre-incubated for 72 hrs followed by cycloheximide addition and measured after 120 mins by immunoblot analysis (reference value: 80%); assay type: cell-based; how it was run: as §3
[20] = molecular target: T1, Protein cereblon/Induced myeloid leukemia cell differentiation protein Mcl-1 (Homo sapiens); test: Protac activity at Cereblon/MCL1 long isoform in wild type human OPM2 cells assessed as MCL1 long isoform level at 300 nM pre-incubated for 72 hrs followed by cycloheximide addition and measured after 60 mins by immunoblot analysis (reference value: 84%); assay type: cell-based; how it was run: as §3
[21] = molecular target: T2, Induced myeloid leukemia cell differentiation protein Mcl-1; test: Induction of MCL1 long isoform degradation in CRBN-/- human OPM2 cells assessed as protein abundance at 300 nM pre-incubated for 72 hrs followed by cycloheximide addition and measured after 60 mins by immunoblot analysis (reference value: 79%); assay type: cell-based; how it was run: as §3
[22] = molecular target: T2, Induced myeloid leukemia cell differentiation protein Mcl-1; test: Induction of MCL1 short isoform degradation in CRBN-/- human OPM2 cells assessed as protein abundance at 300 nM pre-incubated for 72 hrs followed by cycloheximide addition and measured after 60 mins by immunoblot analysis (reference value: 57%); assay type: cell-based; how it was run: as §3
[23] = molecular target: T1, Protein cereblon/Induced myeloid leukemia cell differentiation protein Mcl-1 (Homo sapiens); test: Protac activity at Cereblon/MCL1 short isoform in human OPM2 cells assessed as MCL1 short isoform abundance at 50 nM after 24 hrs by immunoblot analysis relative to control; assay type: cell-based
[24] = molecular target: T1, Protein cereblon/Induced myeloid leukemia cell differentiation protein Mcl-1 (Homo sapiens); test: Protac activity at Cereblon/MCL1 short isoform in human OPM2 cells assessed as MCL1 short isoform abundance at 100 nM after 24 hrs by immunoblot analysis relative to control; assay type: cell-based
[25] = molecular target: T1, Protein cereblon/Induced myeloid leukemia cell differentiation protein Mcl-1 (Homo sapiens); test: Protac activity at Cereblon/MCL1 short isoform in human OPM2 cells assessed as MCL1 short isoform abundance at 500 nM after 24 hrs by immunoblot analysis relative to control; assay type: cell-based
[26] = molecular target: T1, Protein cereblon/Induced myeloid leukemia cell differentiation protein Mcl-1 (Homo sapiens); test: Protac activity at Cereblon/MCL1 long isoform in human OPM2 cells assessed as MCL1 long isoform abundance at 500 nM after 24 hrs by immunoblot analysis relative to control; assay type: cell-based
[27] = molecular target: T1, Protein cereblon/Induced myeloid leukemia cell differentiation protein Mcl-1 (Homo sapiens); test: Protac activity at N-terminal His-tagged human MCL1 expressed in Escherichia coli/Cereblon in human OPM2 cell lysate assessed as ternary complex formation at 500 nM incubated for 4 hrs followed by cell lysate addition after overnight incubation by SDS-PAGE/immunoblot analysis

T2 sequence (Q07820 whole entry): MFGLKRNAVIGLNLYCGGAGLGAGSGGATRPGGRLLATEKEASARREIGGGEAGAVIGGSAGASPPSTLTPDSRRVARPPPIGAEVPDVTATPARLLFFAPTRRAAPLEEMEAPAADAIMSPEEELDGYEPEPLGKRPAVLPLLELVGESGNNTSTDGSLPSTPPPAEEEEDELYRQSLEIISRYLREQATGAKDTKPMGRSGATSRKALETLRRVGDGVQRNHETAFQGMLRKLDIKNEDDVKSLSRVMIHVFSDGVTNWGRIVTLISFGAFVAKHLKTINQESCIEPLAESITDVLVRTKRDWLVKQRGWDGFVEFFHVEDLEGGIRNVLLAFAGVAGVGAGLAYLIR
T1 sequence (Q07820 whole entry, looked up, canonical isoform): as the sequence (Q07820 whole entry) above
T1 sequence (Q96SW2 whole entry, looked up, canonical isoform): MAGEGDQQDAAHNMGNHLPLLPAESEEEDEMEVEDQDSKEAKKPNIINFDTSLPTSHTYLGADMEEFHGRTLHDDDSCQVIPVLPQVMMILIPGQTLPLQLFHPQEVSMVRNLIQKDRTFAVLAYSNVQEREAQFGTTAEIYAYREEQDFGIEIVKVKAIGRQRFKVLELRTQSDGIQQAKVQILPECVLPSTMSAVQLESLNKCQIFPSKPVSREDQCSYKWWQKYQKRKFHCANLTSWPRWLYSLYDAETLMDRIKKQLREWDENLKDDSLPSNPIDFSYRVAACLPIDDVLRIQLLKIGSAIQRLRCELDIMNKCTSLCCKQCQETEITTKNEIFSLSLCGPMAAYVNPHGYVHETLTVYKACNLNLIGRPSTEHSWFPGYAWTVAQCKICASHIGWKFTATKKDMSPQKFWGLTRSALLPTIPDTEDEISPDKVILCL

Cc1nn(C)c(COc2ccc(N3CCN(S(=O)(=O)N(C)C)CC3)cc2)c1-c1cccc2c(CCCOc3cccc4ccccc34)c(C(=O)O)n(CCN3CCN(C(=O)COc4cccc5c4C(=O)N(C4CCC(=O)NC4=O)C5=O)CC3)c12 (configuration not stated)
Activity [1]: 63% | Activity [2]: 89% | Kd [3]: 30 nM | Activity [4]: 110% | Activity [5]: 69% | Activity [6]: 70% | Activity [7]: 50% | Activity [8]: 53% | Activity [9]: 20% | Activity [10]: 100% | Activity [11]: 100% | Activity [12]: 100% | Activity [13]: 88% | Activity [14]: 58% | Activity [15]: 34% | Activity [16]: 90% | Activity [17]: 40% | Activity [18]: 31% | Activity [19]: 34% | Activity [20]: 66% | Activity [21]: 78% | Activity [22]: 64% | Activity [23]: 96% | Activity [24]: 59% | Activity [25]: 22% | Activity [26]: 55% | Activity [27]: Active
